# From PubChem
# EWS-Fli inh – blocks EWS/Fli oncoprotein-driven transcription | 350,000 compounds, 0.67% hits | A673 NR0B1-luciferase reporter, viability-normalised | AID 651661 | inhibition, % at 12.6 µM;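 active = mean inhibition of at least 50% after viability correction, with every replicate also passing that limit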;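 note: firefly luciferase signal divided by Alamar Blue viability fluorescence both relative to DMSO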
# PAX8 inh HTS – lowers PAX8-driven luciferase in RMG-I cells; inhibition, % at 12.6 µM; RMG-I TPO-luciferase reporter, SteadyGlo, 24 h; 360,000 compounds, 1.2% hits;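 active = mean replicate inhibition at least 60% with every replicate also reaching 60%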;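 note: luciferase light reporting Pax8 driven TPO promoter activity; plate controls were median of neutral control wells for no effect and mitoxantrone controls for full effect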
# Glyco luc inh – blocks N-linked glycosylation in D54 reporter cells | D54 ERlucT glycosylation luciferase reporter, 24 h; percent of 100 nM tunicamycin response | reporter increase, % at 12.5 µM | 360,000 compounds, 0.23% hits | AID 588692;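 active = mean luciferase reporter signal, scaled so untreated is 0 and the glycosylation-blocking control 100, at or above a set limit in every replicate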;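 note: luciferase carries N-glycosylation sites so blocking glycosylation raises the light; 0% = median of neutral control wells and 100% = median of 100 nM tunicamycin wells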
# FN deposit inh – fibronectin deposition inhibition; inhibition, % at 12.6 µM; AH1F fibroblasts, Alexa488-fibronectin deposition fluorescence, overnight; AID 743247; 350,000 compounds, 0.086% hits;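 active = mean inhibition across replicates of 30% or more, regardless of how many single replicates reach that level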;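 note: positive control wells lacked labelled fibronectin entirely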
#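 Material: AH1F fibroblast monolayer depositing Alexa488-labelled fibronectin into matrix / Amount: 10000 AH1F cells per well / Signal: fluorescence 485/525 nm / Medium: DMEM, 2% serum / Compound: single dose, pinned / Incubation: 1 h cell adhesion before compound, then overnight fibronectin incubation / Reagent: Alexa488-FN, 24 nM final / Read-out: inhibition of fibronectin deposition signal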
# MLL AF4-AF9 inh – blocks AF4 peptide binding to human AF9; P42568; AlphaScreen, biotin-AF4 peptide binding to FLAG-AF9; inhibition, % at 10 µM; 350,000 compounds, 0.47% hits; AID 651704;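 active = every replicate reaching a set inhibition limit, whatever the replicate mean, cut at about 25% in these data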;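 note: 0% = plate neutral control median and 100% = total signal loss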
# Target sequence (P42568 whole entry, looked up): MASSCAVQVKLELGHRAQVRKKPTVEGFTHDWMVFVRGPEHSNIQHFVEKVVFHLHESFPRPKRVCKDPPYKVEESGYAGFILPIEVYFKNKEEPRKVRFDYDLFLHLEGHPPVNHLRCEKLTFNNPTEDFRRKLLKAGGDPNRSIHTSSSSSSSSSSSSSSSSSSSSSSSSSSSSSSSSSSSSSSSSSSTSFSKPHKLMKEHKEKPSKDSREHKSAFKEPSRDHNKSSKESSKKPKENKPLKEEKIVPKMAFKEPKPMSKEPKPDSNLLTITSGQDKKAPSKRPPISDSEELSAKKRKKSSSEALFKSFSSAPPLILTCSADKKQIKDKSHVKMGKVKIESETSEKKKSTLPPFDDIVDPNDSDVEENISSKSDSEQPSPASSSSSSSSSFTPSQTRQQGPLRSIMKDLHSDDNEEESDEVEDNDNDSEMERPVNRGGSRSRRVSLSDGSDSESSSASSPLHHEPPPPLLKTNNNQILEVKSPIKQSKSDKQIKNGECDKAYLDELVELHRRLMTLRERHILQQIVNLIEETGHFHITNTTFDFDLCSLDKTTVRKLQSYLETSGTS
# Env fusion inh – inhibitors of HIV Env-mediated cell fusion; HeLa-JRFL Env/CEM21 cell fusion, luciferase; inhibition, % at 12.3 µM; 360,000 compounds, 1.1% hits;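 active = mean replicate inhibition score of at least 50 and every replicate individually at or above 50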;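 note: 0% = plate neutral controls and 100% = maraviroc near 300 nM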
# * hit, by the source's call; ? = inconclusive; . = not tested or not shown; [ ] = remark or other dose. A selection: hits, their analogues and other compounds. The true share with any hit is near 2.5%.
SMILES,EWS-Fli inh,PAX8 inh HTS,Glyco luc inh,FN deposit inh,MLL AF4-AF9 inh,Env fusion inh
C[C@@H]1CCCCO[C@H](CN(C)Cc2ccccc2)[C@@H](C)CN([C@@H](C)CO)C(=O)c2cc(NC(=O)Nc3ccc4c(c3)OCO4)ccc2O1,-63.5,6.5,.,0.8,37.0*,-53.6[16.7 µM]
C[C@H](CO)N1C[C@H](C)[C@H](CN(C)Cc2ccc(Oc3ccccc3)cc2)Oc2ccc(NS(=O)(=O)c3ccc(Cl)cc3)cc2C1=O,-0.4,.,.,.,1.6,.
CC(C)C[C@@H](COCc1cccc(Cl)c1)N1CCN(C(=O)c2ccc(C(F)(F)F)cc2)CCC1=O,0.0,10.4,.,8.5,-3.0,56.8*
C[C@@H]1CN([C@H](C)CO)C(=O)c2c(c3ccccc3n2C)-c2ccccc2CO[C@H]1CN(C)C,13.8,-37.5,.,18.2,-2.9,-17.9[16.7 µM]
CCC(=O)Nc1ccc2c(c1)C(=O)N(C)[C@H]1CC[C@H](CC(=O)NCc3ccc(OC)cc3)O[C@@H]1CO2,1.5,10.3,.,0.4,0.3,9.5[16.7 µM]
CCOC(=O)[C@]12CCCC=C1N(Cc1cccc3ccccc13)C(=O)[C@H](CC(=O)N1CCOCC1)C2,-5.4,-6.3,.,5.1,-3.6,-64.1
C[C@@H]1CCCCO[C@H](CN(C)C(=O)CCC(F)(F)F)[C@H](C)CN([C@@H](C)CO)C(=O)c2cc(NC(=O)Nc3ccc4c(c3)OCO4)ccc2O1,3.9,68.2*,.,.,5.0,26.1[16.7 µM]
Cn1c(=N)n(CC(=O)O)c2ccccc21,.,.,2.0,.,.,.
COCCn1c(C)cc(C(=O)CSc2nnc3ccccn23)c1C,62.7*,32.4,-18.7,0.4,2.6,?
Cc1ccc(S(=O)(=O)C=CS(=O)(=O)c2ccc(C)cc2)cc1,37.9,46.6,5.3,15.9,5.3,-8.5
O=C(NC1CC(=O)N(c2ccccc2)C1)C(=O)c1c[nH]c2ccccc12 (stereo not drawn),10.2,21.6,0.4,3.8,-1.5,61.5*
COc1ccc(S(=O)(=O)N(C)C[C@@H]2Oc3ccc(NC(=O)Nc4ccc(C(F)(F)F)cc4)cc3CC(=O)N([C@@H](C)CO)C[C@@H]2C)cc1,45.6,65.9*,.,.,-0.9,-29.4[16.7 µM]
Cc1noc(C)c1NC(=O)N(C)C[C@H]1Oc2ccc(NC(=O)Nc3cccc4ccccc34)cc2CC(=O)N([C@H](C)CO)C[C@H]1C,-6.6,5.1,.,0.5,-1.2,8.6[16.7 µM]
COc1ccccc1C#Cc1ccc2c(c1)O[C@H](CN(C)Cc1ccccc1)[C@H](C)CN([C@@H](C)CO)S2(=O)=O,8.4,.,.,.,-1.8,31.4[16.7 µM]
CN(C)c1nc(N)c([N+](=O)[O-])c(NCc2ccccc2)n1,-5.3,68.4*,-0.1,15.6,4.1,.
O=C(Nc1ccccc1)c1cc(C2CCCN(C(=O)C3CC3)C2)on1 (stereo not drawn),50.2,-4.5,-17.6,.,-3.2,17.1
Cc1ccccc1N=C1Nc2ccccc2N[C@]12C[C@H]1CCC(=O)N3CC[C@@H](C2)[C@@H]13,2.6,16.9,-0.8,-0.9,-11.0,-27.9
CCOc1ccc(Nc2nc(N(C)c3ccccc3)nc(N)c2[N+](=O)[O-])cc1,11.2,-7.6,36.1*,8.8,-1.3,1.0
O=C(C[C@H]1CC[C@H]2[C@@H](COC[C@H](O)CN2Cc2cccc(Cl)c2)O1)N1CCCCC1,0.5,5.2,.,-14.8,-1.1,-33.2[16.7 µM]
Cc1ccn2cc(-c3ccc(Br)cc3)nc2c1,62.0*,1.1,-18.2,3.4,-22.0,-75.0
C[C@@H]1CN([C@H](C)CO)C(=O)c2cccc(NC(=O)c3ccncc3)c2O[C@H]1CN(C)S(=O)(=O)c1cn(C)cn1,6.0,.,.,.,-2.0,.
Cc1ccc(S(=O)(=O)Nc2ccc3c(c2)C(=O)N([C@H](C)CO)C[C@H](C)[C@@H](CN(C)Cc2ccc(Cl)c(Cl)c2)OCCCC[C@H](C)O3)cc1,-2.1,66.2*,.,-7.6,4.0,-13.8[16.7 µM]
O=C(C[C@@H]1C=C[C@@H](NS(=O)(=O)c2ccc(F)cc2)[C@@H](CO)O1)NCc1ccc(Cl)c(Cl)c1,5.7,-0.1,.,.,-0.7,-3.9[16.7 µM]
COc1cccc(-c2ccc3c(c2)[C@@H]2[C@@H](CCN2C(=O)NC2CCCC2)[C@H](CO)N3C)c1,4.0,?,.,-20.5,26.5*,.
CC(C)COC(=O)N(C)C[C@H]1OCc2ccccc2-c2c(n(C)c3ccccc23)C(=O)N([C@H](C)CO)C[C@@H]1C,1.3,38.6,.,-2.8,10.5,61.8*[16.7 µM]
C[C@@H]1CN([C@H](C)CO)C(=O)c2cc(C#CC(C)(C)O)cnc2O[C@H]1CN(C)C(=O)C1CCOCC1,-0.2,.,.,.,-2.0,10.7[16.7 µM]
